In ChEMBL document CHEMBL1811804, “Benzyl derivatives with in vitro binding affinity for human opioid and cannabinoid receptors from the fungus Eurotium repens” (J Nat Prod, 2011):

How the values were obtained:
Assay type in all cases: cell-based
[1] = molecular target: T1, Delta-type opioid receptor (Homo sapiens, UniProt P41143); test: Binding affinity at human delta opioid receptor expressed in CHO-K1 cells at 10 uM
Procedure, shortened: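 Opioid membrane binding with test compound at 10 μM final; radioligand and membrane amounts set from saturation experiments. Incubation 25 °C, 60 min, then rapid filtration through BSA-presoaked filters, buffer wash and scintillation counting.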

Cannabinoid receptor 1 [2] = molecular target: T2, Cannabinoid receptor 1 (Homo sapiens, UniProt P21554); test: Binding affinity at human CB1 receptor expressed in CHO-K1 cells at 10 uM
[3] = molecular target: T1, Delta-type opioid receptor; test: Displacement of [3H]DPDPE from human delta opioid receptor expressed in CHO-K1 cells after 60 mins by scintillation counting
Procedure, shortened: (§1)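 Opioid receptor membranes incubated with radioligand (amounts set from saturation experiments) at 25 °C for 60 min, test compound at 300 μM to 1.7 nM in dose-response. Rapid filtration through BSA-presoaked filters, scintillation counting; nonspecific binding (10 μM DPDPE, nor-binaltorphimine or DAMGO) subtracted. IC50 = concentration for 50% inhibition of 3H-ligand binding.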

Cannabinoid receptor 2 [4] = molecular target: T3, Cannabinoid receptor 2 (Homo sapiens, UniProt P34972); test: Binding affinity at human CB2 receptor expressed in CHO-K1 cells at 10 uM
Procedure, shortened: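 CHO-K1 cells stably transfected with full-length human CB1 or CB2 cDNA, cultured in DMEM/F-12 with 10% FBS and G418 or hygromycin B. Membranes (10 μg) incubated with test compound at 10 μM final and 0.6 nM [3H]CP-55,940 in 50 mM Tris pH 7.4, 154 mM NaCl, 20 mM Di-Na-EDTA, 0.02% BSA, 37 °C, 90 min. Filtration, scintillation counting; nonspecific binding (1 μM CP-55,940) subtracted; % displacement.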

Cannabinoid receptor 1 [5] = molecular target: T2, Cannabinoid receptor 1; test: Displacement of [3H]CP-55,940 from human CB1 receptor expressed in CHO-K1 cells after 90 mins by scintillation counting
Procedure, shortened: (§2)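 Membranes from CHO-K1 cells stably expressing human CB1 or CB2, 10 μg per well, with 0.6 nM [3H]CP-55,940 in 50 mM Tris pH 7.4, 154 mM NaCl, 20 mM Di-Na-EDTA, 0.02% BSA; 37 °C for 90 min. Dose-response from 300 μM to 1.7 nM.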

Cannabinoid receptor 2 [6] = molecular target: T3, Cannabinoid receptor 2; test: Displacement of [3H]CP-55,940 from human CB2 receptor expressed in CHO-K1 cells after 90 mins by scintillation counting; procedure, shortened: as §2
Mu-type opioid receptor = Mu-type opioid receptor (Homo sapiens, UniProt P35372); test: Displacement of [3H]DAMGO from human mu opioid receptor expressed in CHO-K1 cells after 60 mins by scintillation counting; procedure, shortened: as §1
[7] = molecular target: Kappa-type opioid receptor (Homo sapiens, UniProt P41145); test: Displacement of [3H]nor-Binaltorphimine from human kappa opioid receptor expressed in CHO-K1 cells after 60 mins by scintillation counting; procedure, shortened: as §1
Chain of Kappa-type opioid receptor (P41145 whole entry): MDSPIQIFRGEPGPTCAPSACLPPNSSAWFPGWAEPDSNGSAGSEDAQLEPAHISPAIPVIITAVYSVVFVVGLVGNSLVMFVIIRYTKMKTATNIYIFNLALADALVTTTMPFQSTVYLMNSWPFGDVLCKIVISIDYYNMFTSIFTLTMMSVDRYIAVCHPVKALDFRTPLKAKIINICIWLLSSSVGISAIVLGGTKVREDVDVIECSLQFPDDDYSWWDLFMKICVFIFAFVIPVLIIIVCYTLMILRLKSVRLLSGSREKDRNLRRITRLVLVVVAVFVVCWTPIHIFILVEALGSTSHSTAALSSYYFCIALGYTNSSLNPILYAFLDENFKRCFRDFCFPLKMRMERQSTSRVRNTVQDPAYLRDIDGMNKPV

T1 sequence (P41143 whole entry): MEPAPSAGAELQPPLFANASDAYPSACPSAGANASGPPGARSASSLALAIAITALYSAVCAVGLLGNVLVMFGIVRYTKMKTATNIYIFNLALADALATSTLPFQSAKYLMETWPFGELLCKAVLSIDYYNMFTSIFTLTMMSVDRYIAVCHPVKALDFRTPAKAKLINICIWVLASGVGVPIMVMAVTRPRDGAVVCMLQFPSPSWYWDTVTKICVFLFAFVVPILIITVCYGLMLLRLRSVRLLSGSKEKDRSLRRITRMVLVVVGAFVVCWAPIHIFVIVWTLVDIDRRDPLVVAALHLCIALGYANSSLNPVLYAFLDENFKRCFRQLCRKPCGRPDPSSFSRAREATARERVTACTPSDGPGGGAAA
T3 sequence (P34972 whole entry): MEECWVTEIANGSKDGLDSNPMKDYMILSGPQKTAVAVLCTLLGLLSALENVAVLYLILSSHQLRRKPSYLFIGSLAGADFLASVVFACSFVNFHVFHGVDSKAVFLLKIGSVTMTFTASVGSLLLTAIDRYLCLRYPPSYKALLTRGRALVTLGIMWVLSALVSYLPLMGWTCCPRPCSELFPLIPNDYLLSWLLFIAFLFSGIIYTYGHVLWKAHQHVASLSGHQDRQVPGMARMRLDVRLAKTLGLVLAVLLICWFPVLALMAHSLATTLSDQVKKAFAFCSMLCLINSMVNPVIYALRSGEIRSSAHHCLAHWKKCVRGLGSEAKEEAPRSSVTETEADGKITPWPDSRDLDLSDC
T2 sequence (P21554 whole entry): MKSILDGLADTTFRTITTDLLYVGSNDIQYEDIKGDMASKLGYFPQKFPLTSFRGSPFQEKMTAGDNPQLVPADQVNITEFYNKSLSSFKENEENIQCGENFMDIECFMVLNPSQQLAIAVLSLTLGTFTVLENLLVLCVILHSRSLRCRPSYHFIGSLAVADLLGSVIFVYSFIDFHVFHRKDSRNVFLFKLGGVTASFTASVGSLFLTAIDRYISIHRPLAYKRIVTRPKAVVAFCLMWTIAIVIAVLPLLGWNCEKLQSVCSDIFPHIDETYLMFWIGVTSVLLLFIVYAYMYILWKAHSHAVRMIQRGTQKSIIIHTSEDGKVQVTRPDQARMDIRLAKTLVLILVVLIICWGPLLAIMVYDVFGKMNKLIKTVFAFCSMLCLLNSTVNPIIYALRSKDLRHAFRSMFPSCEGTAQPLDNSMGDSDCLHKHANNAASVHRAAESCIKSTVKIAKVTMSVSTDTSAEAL
Chain of Mu-type opioid receptor (P35372 whole entry): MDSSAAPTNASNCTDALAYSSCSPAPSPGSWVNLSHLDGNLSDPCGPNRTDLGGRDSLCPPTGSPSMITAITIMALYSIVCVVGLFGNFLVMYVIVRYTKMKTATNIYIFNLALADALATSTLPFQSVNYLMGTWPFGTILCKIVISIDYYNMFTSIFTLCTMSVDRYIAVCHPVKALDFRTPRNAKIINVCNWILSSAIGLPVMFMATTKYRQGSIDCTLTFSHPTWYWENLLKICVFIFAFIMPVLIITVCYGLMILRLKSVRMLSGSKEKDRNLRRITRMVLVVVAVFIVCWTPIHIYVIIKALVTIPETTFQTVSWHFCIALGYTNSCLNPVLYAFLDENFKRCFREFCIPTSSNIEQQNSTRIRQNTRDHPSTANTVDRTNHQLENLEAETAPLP

| Compound | Activity [1] [%] | Activity (Cannabinoid receptor 1 [2]) [%] | IC50 [3] [µM] | Activity (Cannabinoid receptor 2 [4]) [%] | IC50 (Cannabinoid receptor 1 [5]) [µM] | IC50 (Cannabinoid receptor 2 [6]) [µM] | IC50 (Mu-type opioid receptor) [µM] | IC50 [7] [µM] |
| --- | --- | --- | --- | --- | --- | --- | --- | --- |
| CCCCC/C=C/c1c(O)cc(CC=C(C)C)c(O)c1CO | 62.2 | < 40 | 5.4 | < 40 |  |  |  |  |
| Cc1c(O)cc(O)c2c1COC2=O | < 40 | < 40 |  | < 40 |  |  |  |  |
| CCC/C=C/C=C/c1c(O)cc(CC=C(C)C)c(O)c1C=O | < 40 | < 40 |  | < 40 |  |  |  |  |
| CCC/C=C/c1cc2c(C=O)c(O)c(CC=C(C)C)cc2o1 | < 40 | < 40 |  | < 40 |  |  |  |  |
| CCCCCCCc1c(O)cc(CC=C(C)C)c(O)c1C=O | 52.5 | < 40 |  | < 40 |  |  |  |  |
| C=CC(C)(C)c1[nH]c2c(CC=C(C)C)cc(CC=C(C)C)cc2c1C[C@@H]1NC(=O)[C@H](C)NC1=O | < 40 | < 40 |  | < 40 |  |  |  |  |
| C/C=C/C=C/C=C/c1c(O)cc(CC=C(C)C)c(O)c1C=O [AUROGLAUCIN] | < 40 | 62.6 |  | 43.1 | 15.2 | 19.9 |  |  |
| CCCCC/C=C/c1c(O)cc(CC=C(C)C)c(O)c1C=O [TETRAHYDROAUROGLAUCIN] | < 40 | < 40 |  | < 40 |  |  | 7.2 |  |
| CCCCC/C=C/c1c(O)cc(CC=C(C)C)c2c1CC(O)O2 (stereo not given) | < 40 |  |  |  |  |  |  | 32.4 |
